Consider 24 compounds from ChEMBL document CHEMBL4477165, “Eremophilane-Type Sesquiterpenoids from an Acremonium sp. Fungus Isolated from Deep-Sea Sediments” (J Nat Prod, 2016).

Molecules are shown by their SMILES.

The nature of data set [1]: Cytotoxicity against mouse RAW264.7 cells assessed as cell survival at 50 uM after 24 hrs by MTT assay. It is filed as cell-based. Particulars: read-out: Survival. In short, it runs like this:
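RAW 264.7 mouse macrophages in DMEM with 10% FBS, penicillin and streptomycin, at 37 °C under 5% CO2. Seeded at 5 × 10^3 cells/well for 24 h, then exposed 24 h to samples at 50 μM final (1% DMSO; vehicle and cell-free blanks). MTT added, 4 h, medium replaced with DMSO, absorbance read at 490 nm.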
In general terms: Tetrazolium assays rely on reduction of a dye to a coloured formazan, in cell work by metabolically active cells.

Data set [2] in a line: Cytotoxicity against mouse RAW264.7 cells assessed as reduction in cell viability after 24 hrs by MTT assay. It is filed as cell-based. In short, it runs like this:
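MTT viability test in RAW 264.7 cells plated at 5 × 10^3 per well for 24 h. Cells were treated with sample at final 50 μM in 1% DMSO for 24 h. 1% DMSO served as vehicle control and cell-free medium as blank. MTT was added for 4 h, formazan dissolved in DMSO, and absorbance read at 490 nm.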

In data set [3] the test system is RAW264.7. Kind of data set: Antiinflammatory activity in mouse RAW264.7 cells assessed as inhibition of LPS-induced NO production at 50 uM by Griess assay. It counts as functional. In short, it runs like this:
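RAW 264.7 cells grown in DMEM with 10% FBS, penicillin/streptomycin, 37 °C, 5% CO2. Seeded 5 × 10^4 cells/well for 24 h, then given sample (final 50 μM, 1% DMSO) plus 2 μg/mL LPS for 24 h. Supernatant mixed with Griess reagents I and II, absorbance read at 540 nm. % inhibition computed against LPS-only (model) and no-LPS (blank) wells.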
(In general: Griess reagent forms a coloured azo dye with nitrite.)

Data set [4] has as its system RAW264.7. Kind of data set: Inhibition of NF-kappaB (unknown origin) expressed in mouse RAW264.7 cells at 50 uM pretreated for 1 hr followed by stimulation with LPS measured after 6 hrs by luciferase reporter gene assay. It is filed as cell-based. In short, it runs like this:
(§1)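 RAW 264.7 cells stably carrying a pNF-κB-Luc reporter, kept in DMEM/10% FBS with geneticin 500 μg/mL, 37 °C. Pretreated 1 h with sample (0.78–200 μM) and then stimulated with E. coli 055:B5 LPS for 6 h. […] Triplicates, mean ± SD; IC50 by sigmoidal nonlinear regression.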
For orientation: Reporter assays use an easily measured gene product as a stand-in for the process of interest.

For data set [5], the system named is RAW264.7. Kind of data set: Antiinflammatory activity in mouse RAW264.7 cells assessed as inhibition of LPS-induced NO production by Griess assay. It counts as functional, cell-based. In short, it runs like this:
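RAW 264.7 cells in DMEM/10% FBS seeded at 5 × 10^4 per well for 24 h. Samples added in DMSO (1% final) together with 2 μg/mL LPS and incubated 24 h. Nitrite read at 540 nm by Griess reagent.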

Data set [6] is described as follows: Inhibition of NF-kappaB (unknown origin) expressed in mouse RAW264.7 cells pretreated for 1 hr followed by stimulation with LPS measured after 6 hrs by luciferase reporter gene assay. It is filed as cell-based. In short, it runs like this: as §1

For orientation: CC50 means the concentration giving 50% cytotoxicity. By inhibition is commonly meant the relative decrease from the control value, in per cent. For the compound `CC1=C2C[C@@]3(C)C(=C[C@@H](O)[C@H](O)[C@@H]3C)C=C2OC1=O`, the viability at 24 h, 50 µM in data set [1] is greater than 90%. Also, in data set [2], the 50% cytotoxic concentration (CC50) at 24 h is greater than 50 µM. The inhibition at 50 µM in the data set with RAW264.7 [3] came out at 11%.

For `C=C(C)[C@@H]1C[C@@]2(C)C(=CC1=O)C[C@H](O)C[C@@H]2C`, the viability at 24 h, 50 µM in data set [1] is greater than 90%. The CC50 at 24 h in data set [2] was greater than 50 µM. In addition, the inhibition at 50 µM in the data set with RAW264.7 [3] was 16%.

Consider `C=C(CO)[C@@H]1C[C@@]2(C)C(=C[C@H](O)C[C@@H]2C)C[C@H]1O`, for which, in data set [1], the viability at 24 h, 50 µM was greater than 90%. For the same compound, in data set [2], the cytotoxic concentration (CC50) at 24 h is greater than 50 µM. Also, the inhibition at 50 µM in the data set on RAW264.7 [3] was 15%.

Usually IC50 stands for the point on the concentration scale where inhibition reaches its midpoint. With `C/C=C/CCC(=O)O[C@H]1C=CC2=CC(=O)[C@H](/C(C=O)=C\OC)C[C@]2(C)[C@H]1C`, the viability at 24 h, 50 µM in data set [1] was greater than 90%. The inhibition in the data set on RAW264.7 [4] turned out to be 38%. In addition, the CC50 at 24 h in data set [2] is greater than 50 µM. The IC50 in the data set with RAW264.7 [5] was determined as 25 µM. Besides, the inhibition at 50 µM with RAW264.7 [3] was 66%.

As for `CC1=C2C[C@@]3(C)C(=C[C@@H](O)[C@@H](O)[C@@H]3C)C=C2OC1=O`, the viability at 24 h, 50 µM in data set [1] is greater than 90%. Also, the CC50 at 24 h in data set [2] is greater than 50 µM. Also, in the data set with RAW264.7 [3], the inhibition at 50 µM was determined as 23%.

As for `C=C(C(=O)O)[C@@H]1C[C@@]2(C)C(=CC1=O)C=C[C@H](OC(=O)CC/C=C/C)[C@@H]2C`, the values for the IC50 (in data set [6]; in the data set with RAW264.7 [5]) were 78 µM and 8 µM, respectively. The viability at 24 h, 50 µM in data set [1] is greater than 90%. Besides, in the data set with RAW264.7 [4], the inhibition stood at 40%. The 50% cytotoxic concentration (CC50) at 24 h in data set [2] is greater than 50 µM. Also, in the data set with RAW264.7 [3], the inhibition at 50 µM came out at 97%.

As to `CC(=O)O[C@H]1C(=O)C=C2C=C3OC(=O)C(C)=C3C[C@]2(C)[C@H]1C`, the viability at 24 h, 50 µM in data set [1] is greater than 90%. In addition, in data set [2], the 50% cytotoxic concentration (CC50) at 24 h is greater than 50 µM. In addition, the IC50 in the data set with RAW264.7 [5] turned out to be 22 µM. The inhibition at 50 µM in the data set with RAW264.7 [3] turned out to be 68%.

On to `S=C(S)N1CCCC1` [PYRROLIDINE DITHIOCARBAMATE], for which the IC50 in data set [6] was 37 µM.

Consider `C=C(C(=O)O)[C@@H]1C[C@@]2(C)C(=CC1=O)C=C[C@H](O)[C@@H]2C`, for which the viability at 24 h, 50 µM in data set [1] was greater than 90%. The CC50 at 24 h in data set [2] was greater than 50 µM. Also, the inhibition at 50 µM in the data set on RAW264.7 [3] was 11%.

In the case of `C=C(C)[C@@H]1C[C@@]2(C)C(=C[C@H](O)C[C@@H]2C)C[C@H]1O`, the viability at 24 h, 50 µM in data set [1] was greater than 90%. Moreover, in data set [2], the CC50 at 24 h is greater than 50 µM. Also, the inhibition at 50 µM in the data set with RAW264.7 [3] was 24%.

On to `C=C(C)[C@@H]1C[C@@]2(C)C(=CC1=O)[C@H](O)[C@H](O)C[C@@H]2C`, for which, in data set [1], the viability at 24 h, 50 µM is greater than 90%. Besides, in data set [2], the CC50 at 24 h is greater than 50 µM. For the same compound, the inhibition at 50 µM with RAW264.7 [3] worked out at 22%.

For `CC1=C2C[C@@]3(C)C(=CC(=O)C(O)=C3C)C=C2OC1=O`, the viability at 24 h, 50 µM in data set [1] is greater than 90%. Also, in data set [2], the CC50 at 24 h was greater than 50 µM. For the same compound, in the data set on RAW264.7 [3], the inhibition at 50 µM came to 16%.

For `C=C(C)[C@@H]1C[C@@]2(C)C(=CC(=O)C[C@@H]2C)C[C@H]1O`, in data set [1], the viability at 24 h, 50 µM was greater than 90%. Also, in data set [2], the CC50 at 24 h is greater than 50 µM. The inhibition at 50 µM in the data set with RAW264.7 [3] is 4%.

For `C=C(CO)[C@@H]1C[C@@]2(C)C(=CC(=O)C[C@@H]2C)C[C@H]1O`, the viability at 24 h, 50 µM in data set [1] was greater than 90%. In addition, the CC50 at 24 h in data set [2] was greater than 50 µM. Moreover, the inhibition at 50 µM with RAW264.7 [3] came out at 7%.

As to `CC1=C2C[C@]3(C)[C@@H](C)C=C[C@H](O)[C@@]3(O)C=C2OC1=O`, in data set [1], the viability at 24 h, 50 µM was greater than 90%. In data set [2], the CC50 at 24 h is greater than 50 µM. Besides, in the data set with RAW264.7 [3], the inhibition at 50 µM was 7%.

`C/C=C/CCC(=O)O[C@H]1C=CC2=C[C@]3(O)OC(=O)C(CO)=C3C[C@]2(C)[C@H]1C`: the viability at 24 h, 50 µM in data set [1] was greater than 90%. Moreover, in the data set on RAW264.7 [4], the inhibition was determined as 20%. Besides, the CC50 at 24 h in data set [2] was greater than 50 µM. Moreover, in the data set on RAW264.7 [5], the IC50 was 26 µM. For the same compound, in the data set with RAW264.7 [3], the inhibition at 50 µM was 63%.

Regarding `O=c1c(O)c(-c2ccc(O)c(O)c2)oc2cc(O)cc(O)c12` [QUERCETIN], in data set [2], the CC50 at 24 h was greater than 50 µM. Besides, in the data set with RAW264.7 [5], the IC50 turned out to be 15 µM.

In the case of `CC1=C2C[C@]3(C)[C@@H](C)C=C[C@H](O)[C@]3(O)C=C2OC1=O`, the viability at 24 h, 50 µM in data set [1] is greater than 90%. For the same compound, the half-maximal cytotoxic concentration (CC50) at 24 h in data set [2] is greater than 50 µM. In addition, the inhibition at 50 µM in the data set on RAW264.7 [3] amounted to 12%.

`C/C=C/CCC(=O)O[C@H]1C=CC2=CC(=O)/C(=C(\C)C(=O)O)C[C@]2(C)[C@H]1C`: the viability at 24 h, 50 µM in data set [1] is greater than 90%. Besides, the CC50 at 24 h in data set [2] was greater than 50 µM. The concentration for half-maximal inhibition (IC50) in the data set with RAW264.7 [5] was determined as 45 µM. For the same compound, the inhibition at 50 µM with RAW264.7 [3] amounted to 46%.

Regarding `C=C(C)[C@@H]1C[C@@]2(C)C(=CC1=O)C[C@H](OC(C)=O)C[C@@H]2C`, the viability at 24 h, 50 µM in data set [1] is greater than 90%. The CC50 at 24 h in data set [2] is greater than 50 µM. The inhibition at 50 µM with RAW264.7 [3] is 29%.

As to `CC1=C2C[C@@]3(C)C(=C[C@H](O)[C@@H](O)[C@@H]3C)C=C2OC1=O`, the viability at 24 h, 50 µM in data set [1] is greater than 90%. In addition, the half-maximal cytotoxic concentration (CC50) at 24 h in data set [2] was greater than 50 µM. In addition, the inhibition at 50 µM in the data set with RAW264.7 [3] was determined as 21%.

With `CC(=O)O[C@H]1[C@H](O)C=C2C=C3OC(=O)C(C)=C3C[C@]2(C)[C@H]1C`, the viability at 24 h, 50 µM in data set [1] is greater than 90%. Besides, the CC50 at 24 h in data set [2] was greater than 50 µM. Also, the inhibition at 50 µM with RAW264.7 [3] came out at 36%.

As for `C/C=C/CCC(=O)O[C@H]1C=CC2=C[C@]3(O)OC(=O)C(C)=C3C[C@]2(C)[C@H]1C`, the results for the IC50 (in data set [6]; in the data set on RAW264.7 [5]) were 72 µM and 15 µM, respectively. The viability at 24 h, 50 µM in data set [1] is greater than 90%. For the same compound, the inhibition in the data set on RAW264.7 [4] turned out to be 42%. Besides, the CC50 at 24 h in data set [2] was greater than 50 µM. Also, in the data set on RAW264.7 [3], the inhibition at 50 µM is 92%.

Consider `C=C(C)[C@@H]1C[C@@]2(C)C(=C[C@H](O)C[C@@H]2C)C[C@H]1OC(C)=O`, for which the viability at 24 h, 50 µM in data set [1] was greater than 90%. Also, the CC50 at 24 h in data set [2] was greater than 50 µM. For the same compound, the inhibition at 50 µM with RAW264.7 [3] was determined as 30%.
